Screening results deposited in PubChem BioAssay by several laboratories.
HSF1 inhib: HSF1 inhibition | NIH3T3-HGL HSE-luciferase, MG132-induced, luminescence 8 h; stronger effect = lower value | activity change, negative = inhibition, % at 7.5 µM (by protocol) | hit rate 0.77% among 300,000 | AID 2098;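 active means more than half of replicate wells show activity change below -50%, luminescence cut by over half; inconclusive means some wells, but at most half, below -50%; inactive means no replicate well below -50%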;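 further: luciferase reports HSF-1 transcriptional activity via heat shock element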
L major viab: Leishmania major promastigote growth inhibition. hit rate 9% among 200,000. AID 1063. Leishmania major promastigotes, resazurin fluorescence viability. inhibition, % at 10 µM; in the data active means inhibition above about 50%;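 further: promastigotes grown with compound for 44 hours at 28 °C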
Hsp70 activator: Hsp70 transcriptional activation, primary screen; HeLa Hsp70 promoter luciferase reporter, luminescence; scaled: vehicle 0, proteasome-inhibitor control 100%; activation, % at 10 µM; hit rate 0.04% among 200,000; AID 1203;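 active means activation above the mean across all tested compounds plus 3 SD, cutoff set per campaign, cut at about 5.5% in these data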
T cruzi repl: T. cruzi replication inhibition; T. cruzi beta-gal in NIH3T3, luminescence, 90 h; inhibition, % (concentration not given with the values); hit rate 1.4% among 300,000; AID 1885;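 active means mean inhibition across valid replicates above about 55%, limit read from the data; inconclusive means mean below that limit but half or more replicates reach it; inactive means mean below it, under half of replicates reach it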;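 further: signal also drops with host cell toxicity which is not excluded here; higher percent means less beta-gal luminescence so fewer parasites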
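Test system: β-gal T. cruzi (Tulahuen C4) inside NIH/3T3 cells / Quantity: 5,000 cells/well / Measured by: luminescence from GalScreen with 0.05% NP40, read after 60 min / Medium: DMEM plus 2% FBS / Measure: parasite load inhibition, % / Reagent: Tulahuen C4 trypomastigotes, 5000/well / Schedule: co-culture of at least 90 h after 3 h attachment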
HSF1 activator: increases HSF-1 driven luciferase reporter signal. AID 504408. hit rate 1.7% among 300,000. NIH3T3-HGL HSF-1 luciferase reporter, MG132, 8 h; 100% = twice DMSO control signal. activation, % at 9 µM;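 active means mean replicate activation of at least 50% with a set share of replicates each reaching 50%; inconclusive means only one of those two conditions met; inactive means mean below 50% and too few replicates reaching it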
A number is an active result; n = inactive; u = inconclusive; x = no result shown. This excerpt belongs to a sample that is enriched for hits.

SMILES	HSF1 inhib	L major viab	Hsp70 activator	T cruzi repl	HSF1 activator
CCc1ccc(N2C(=O)Cc3c2nc(N)c(C#N)c3N)cc1	n	n	n	n	n
CCOc1ccc(S(=O)(=O)N2CCCC(C(=O)N3CCN(CC)CC3)C2)cc1Cl (stereo not given)	n	x	x	n	n
O=C(Nc1ccc(N2CCN(C(=O)c3cccs3)CC2)cc1)c1ccc([N+](=O)[O-])o1	n	x	x	n	n
Cc1ccc(C(c2sc3ncnn3c2O)N2CC(C)CC(C)C2)cc1 (stereo not given)	-58.2	n	n	n	n
COC(=O)c1cc2cc(NS(=O)(=O)c3ccc(C)cc3)ccc2s1	n	100	n	n	n
NC(=O)C1CCN(CCS(=O)(=O)c2ccc(Cl)cc2)CC1	n	x	x	n	n
Cc1cc([N+](=O)[O-])ccc1NC(=O)CCC(=O)N1CCCCC1	-77	x	x	n	n
Cc1c(C(=O)NCCSCc2ccccc2Cl)cccc1[N+](=O)[O-]	n	n	n	n	n
CCOC(=O)N1CCN(Cc2cc(Cl)c3cccnc3c2O)CC1	n	100.2	n	n	n
CC(=O)Nc1ccc(NC(=O)c2cccc3c2-c2ccccc2C3=O)cc1	n	78	n	n	n
COC(OC)c1ccc(C#N)c(=O)[nH]1	n	n	n	n	n
Cc1ccc(C)c(N2CCN(CCCNC(=O)Cn3cccc3C(=O)c3ccccc3C)CC2)c1	n	93	n	n	n
COc1cc(C2c3c(oc4ccccc4c3=O)C(=O)N2c2nccs2)ccc1O (stereo not given)	n	x	x	n	n
CN1CCN(c2ccc(Cl)cc2NC(=O)CCN2C(=O)c3ccccc3C2=O)CC1	n	76.7	n	n	n
Cc1ccc(CN2CC(C(=O)N3CC(C)CC(C)C3)CC2=O)cc1 (stereo not given)	n	x	x	n	n
O=C(Nc1ccc(OCC(F)(F)C(F)F)c(C(F)(F)F)c1)c1ccccc1O	n	100	n	n	66
COc1ccc([N+](=O)[O-])cc1NC(=O)C(C)N(C)Cc1ccc(Br)cc1 (stereo not given)	n	56.6	n	n	n
CCN(CC)c1ccc(NC(=O)COc2ccccc2C#N)cc1S(=O)(=O)Nc1ccc(OC)cc1	n	99	n	n	n
Cc1[nH]n(-c2ccccc2)c(=O)c1/C=N/N1C(=O)c2ccc3c4c(ccc(c24)C1=O)CC3	n	n	n	n	75
O=C(Nc1ccc(OCc2ccccc2)cc1)c1ccccc1	n	n	n	n	n
O=[N+]([O-])c1cccnc1S(=O)(=O)c1ccccc1	n	x	x	68.2	u
COc1cccc(-n2nnnc2SCC(=O)NC2CCCCC2)c1	n	x	x	n	n
COc1ccccc1NS(=O)(=O)c1cc(NC(=O)c2cccs2)ccc1N1CCCC1	n	93.5	n	n	n
CCOC(=O)COc1ccc(C(=O)Nc2cccc(Cl)c2C)cc1	n	n	n	n	n
CCOC(=O)C1=C(CN2c3ccccc3CC2C)NC(=O)NC1c1ccccc1 (stereo not given)	n	n	n	n	n
SMILES	HSF1 inhib	L major viab	Hsp70 activator	T cruzi repl	HSF1 activator
Cc1ccc(NC(=O)C2CCN(C(=O)c3ccc(F)cc3)CC2)nc1	n	x	x	n	n
S=C(NCCN1CCOCC1)Nc1cccc2ccccc12	n	67	n	n	n
Cc1ccc(CN(C)C(=O)C2CCC(=O)N(C3CCCCCC3)C2)cc1 (stereo not given)	n	x	x	n	n
COc1ccc(CN(Cc2ccccn2)S(=O)(=O)c2ccc(-n3cnnn3)c(OC)c2)cc1	n	80	n	n	n
O=C(NCCCN1CCCC1)c1ccc2c(Cl)c3c(nc2c1)CCCC3	n	n	n	n	n
NC(=O)C1CCN(C(=O)CN(C2CCCCC2)S(=O)(=O)c2ccc(F)cc2)CC1	n	x	x	n	n
c1ccc(C2=Nn3c(nnc3-c3cc(-c4ccccc4)n[nH]3)SC2)cc1	n	63	n	n	n
CCOc1ccccc1N(C)C(=O)c1ccc2c(=O)n3c(nc2c1)CCCCC3	n	x	x	n	n
CO/N=C/C=C1/N(C)c2ccccc2C1(C)C	n	n	n	n	n
COc1ccc(NC(=O)/C(Cl)=C(/Cl)S(=O)(=O)Cc2ccccc2)cn1	-76	n	n	n	n
CNC(=S)NNC(=O)c1cccc(N(C)C)c1	n	n	n	n	n
COc1ccc2oc(-c3ccc(C)c(NC(=O)c4ccc(N5CCOCC5)c([N+](=O)[O-])c4)c3)nc2c1	n	n	n	n	81
Cc1ccccc1C(=O)Oc1ccc(-c2csnn2)cc1	n	x	x	n	n
O=C1c2ccccc2C(=O)N1OS(=O)(=O)c1ccc(F)cc1	n	x	x	n	n
COC(=O)C1=C(C)N(C)C(C)=C(C(=O)OC)C1c1ccncc1	n	n	n	n	n
O=C1Nc2ccccc2Nc2ncccc21	n	n	n	n	n
COc1cc(CCN2C(=O)c3cccc4cccc(c34)C2=O)c(S(=O)(=O)N2CCC(C)CC2)cc1OC	n	n	n	58.6	n
CN(C(=O)COC(=O)CNC(=O)C12CC3CC(CC(C3)C1)C2)C1CCS(=O)(=O)C1 (stereo not given)	n	n	n	n	n
Cc1ccc(C(=O)Oc2oc(-c3ccco3)nc2C=Nc2ccc(Cl)cc2)cc1	n	n	n	n	85.6
O=C(CN1C(=O)CSc2ccc(S(=O)(=O)N3CCOCC3)cc21)NCc1cccnc1	n	n	n	n	n
CCC(=O)Nc1nc(-c2cc([N+](=O)[O-])cs2)cs1	n	90	n	n	n
Cc1cc(C)n2nc(C(=O)Nc3nccs3)nc2n1	n	n	n	n	n
Cc1nn(C)c(C)c1NC(=O)c1ccnn1C	n	n	n	n	n
CC1(C)Cc2c(C#N)c(SCCC#N)nc(N3CCOCC3)c2CO1	-61	x	x	n	n
CCCCN1C(=S)NC[C@@H]1Cc1ccccc1	n	n	n	n	n
SMILES	HSF1 inhib	L major viab	Hsp70 activator	T cruzi repl	HSF1 activator
O=C(CC(=O)Nc1ccccc1)Nc1ccccc1	n	x	x	n	n
Cc1cc2c(n1-c1ccc(Br)cc1)CC(C)(C)CC2=O	n	n	n	57.9	n
CC1=C(C#N)c2nc(N)c(C#N)c(C)c2/C1=C\c1ccc(C)cc1	n	100	n	n	n
CCOC(=O)c1ccc(NS(=O)(=O)c2c(N)[nH]c(=O)[nH]c2=O)cc1	n	x	x	n	n
O=C(Nc1ccc(Cl)c([N+](=O)[O-])c1)c1cnccn1	n	83	n	n	n
Cc1ccn2c(C(=O)N/N=C\c3ccccc3[N+](=O)[O-])c(C)nc2c1	n	n	n	n	78.4
CC(C(=O)NCC1CCCCC1)N1CCN(S(=O)(=O)/C=C/c2ccccc2)CC1 (stereo not given)	n	99	n	n	n
COc1cccc(CN(C)C(=O)Cc2ccc(OC)c(S(=O)(=O)N3CCOCC3)c2)c1	n	x	x	n	n
COc1cccc(N=c2oc3ccc(OC)cc3cc2-c2nc3ccccc3[nH]2)c1	n	n	n	n	54
CC(C)=Cc1c(O)nc2ccccn2c1=O	n	n	n	n	n
